Among the data in ChEMBL document CHEMBL1150875, “Petrosaspongiolides M-R: new potent and selective phospholipase A2 inhibitors from the New Caledonian marine sponge Petrosaspongia nigra” (J Nat Prod, 1998) are Activity and IC50 values, retold here.

In test [1] the target is T1, Phospholipase A2 (Apis mellifera) (UniProt P00630).
T1 sequence (whole entry): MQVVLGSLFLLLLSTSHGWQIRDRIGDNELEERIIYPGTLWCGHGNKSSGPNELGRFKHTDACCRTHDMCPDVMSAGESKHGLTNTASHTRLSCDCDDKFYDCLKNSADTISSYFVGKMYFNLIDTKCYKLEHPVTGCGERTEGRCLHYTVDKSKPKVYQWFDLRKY
Briefly: Inhibition of bee venom secretory PLA2 at 10 uM. Also noted: scale not given: the % may be the effect or the level left. In outline:
(§1)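 Secreted PLA2 from Naja naja venom or bee venom exposed to 10 µM compound. Result reported as percent inhibition, mean ± S.E.M. of n = 6.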

For test [2], the target named is Acidic phospholipase A2 2 (Naja naja) (UniProt P15445). Nature of the test: Inhibition of Naja Naja venom secretory PLA2 at 10 uM. Also on record: scale not given: the % may be the effect or the level left. In outline:
as §1

The species named for a further test is Sus scrofa. Briefly: Inhibition of pig pancreatic secretory PLA2 at 10 uM. Also on record: scale not given: the % may be the effect or the level left. In outline:
(§2)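 Percent inhibition of the enzyme's activity with test compound at 10 µM. Reported as mean ± S.E.M., n = 6, with significance marked at p < 0.05 and p < 0.01.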

Test [3] has as its target Phospholipase A2 (Homo sapiens) (UniProt P04054). Nature of the test: Inhibition of human synovial secretory PLA2 at 10 uM. Also noted: scale not given: the % may be the effect or the level left. Put shortly:
as §2

The target in the next test is T2, Phospholipase A2 (Apis mellifera, UniProt P00630).
T2 sequence (P00630 whole entry): T1 sequence (whole entry)
Briefly: Inhibition of bee venom secretory PLA2.

Acidic phospholipase A2 2 (Naja naja), sequence (P15445 whole entry): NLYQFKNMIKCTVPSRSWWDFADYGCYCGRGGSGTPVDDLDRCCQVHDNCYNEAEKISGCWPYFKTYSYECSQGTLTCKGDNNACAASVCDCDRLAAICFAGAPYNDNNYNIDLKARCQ
Phospholipase A2 (Homo sapiens), sequence (P04054 23-148 limits assumed): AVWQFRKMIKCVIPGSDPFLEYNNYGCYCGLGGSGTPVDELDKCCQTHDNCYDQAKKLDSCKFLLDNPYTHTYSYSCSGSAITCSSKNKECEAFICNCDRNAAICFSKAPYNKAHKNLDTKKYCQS

As for `CC1(C)CCC[C@]2(C)[C@H]3CC[C@H](C(=O)O)[C@@H](/C=C/C4=CC(=O)OC4O)[C@]3(C)CC[C@@H]12` (stereo partly specified), the Activity in test [1] turned out to be 18.8%; in test [2] it was 1%; in the test filed under Sus scrofa, 0.8%; in test [3] it was 7.1%.
In the same order, the values of `CC(=O)OC[C@@]1(C)CCC[C@]2(C)[C@H]3CC[C@@H]4[C@H](O)O[C@@H](C5=CC(=O)OC5O)C[C@H]4[C@]3(C)CC[C@@H]12` (stereo partly specified) are 12.5%, 4.2%, 0% and 30.1%.
The matching figures for `CC(=O)OC1OC(=O)C=C1[C@H]1C[C@@H]2[C@H](CCC3[C@@]4(C)CCCC(C)(C)C4CC[C@]32C)[C@@H](OC(C)=O)O1` (stereo partly specified): 10.6%, 6.9%, 0% and 32.1%.
In the same order, the values of `CC(=O)O[C@H]1O[C@@H](C2=CC(=O)OC2O)C[C@@H]2[C@@H]1CCC1[C@@]3(C)CCCC(C)(C)C3CC[C@]12C` (stereo partly specified) are 34.8%, 5.6%, 0% and 59%.
With `CC(=O)OC[C@@]1(C)CCC[C@]2(C)[C@H]3CC[C@@H]4[C@H](OC(C)=O)O[C@@H](C5=CC(=O)OC5O)C[C@H]4[C@]3(C)CC[C@@H]12` (stereo partly specified), the Activity in test [1] was 43.9%; in test [2] it was 6.8%; in the test filed under Sus scrofa it was 11.6%; in test [3], 44%.
By IC50 is commonly meant the concentration that gives 50% inhibition. The compound `CC1=C(CC/C(C)=C/CCC2=CC[C@H](C3=CC(=O)O[C@H]3O)O[C@H]2O)C(C)(C)CCC1` [MANOALIDE] showed an IC50 on Phospholipase A2 of 7.5 µM.
On to `CC(=O)O[C@@H]1O[C@@H](C2=CC(=O)OC2O)C[C@@H]2[C@@H]1CC[C@H]1[C@@]2(C)CC[C@H]2C(C)(C)CCC[C@]12C` (stereo partly specified) [PETROSASPONGIOLIDE M], for which the Activity in test [1] worked out at 71%; in test [2], 11.5%; in the test listed under Sus scrofa, 12.3%; in test [3], 68.6%. Moreover, on Phospholipase A2, the midpoint of inhibition, the IC50, lay at 0.6 µM.
